A short description of data set [1]: Potentiation of colistin-induced antibacterial activity against Francisella philomiragia ATCC 25015 assessed as MIC of colistin at 50 uM after 48 hrs (reference value: 256 ug/ml). The settings on record: ATCC 25015, 48 h. Format: functional. The essentials: (§1)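 Inocula were 5 × 10^5 CFU/mL in CAMHB with 2% IsoVitaleX (F. philomiragia) or TSB-C (F. novicida). Adjuvant from a 100 mM DMSO stock was held at one fixed concentration; the control had no adjuvant. Antibiotic started at 2–2,048 µg/mL in twofold serial dilutions. Incubation was stationary at 37°C for 48 h. Antibiotic MIC was the lowest concentration with no growth, compared with and without adjuvant.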

The nature of data set [2]: Potentiation of azithromycin-induced antibacterial activity against Francisella philomiragia ATCC 25015 assessed as MIC of azithromycin at 50 uM after 48 hrs (reference value: 4 ug/ml). The class given is functional. The settings on record: ATCC 25015, 48 h. Summed up: as §1
Data set [3] can be described thus: Potentiation of streptomycin-induced antibacterial activity against Francisella philomiragia ATCC 25015 assessed as MIC of streptomycin at 50 uM after 48 hrs (reference value: 4 ug/ml). The following applies: ATCC 25015, 48 h. The class given is functional. Summed up: as §1
A short description of data set [4]: Effect on growth of Francisella philomiragia ATCC 25015 after 48 hrs. Summed up: (§2)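 Cultures grown 24 h were diluted to 5 × 10^5 CFU/mL in CAMHB with 2% IsoVitaleX (F. philomiragia) or TSB-C (F. novicida). Compound came from a 100 mM DMSO stock, starting at 200 µM, in twofold serial dilutions over 12 wells. Plates were incubated stationary at 37°C for 48 h. MIC was the lowest concentration with no bacterial growth.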

Data set [5] is described as follows: Potentiation of gentamicin-induced antibacterial activity against Francisella philomiragia ATCC 25015 assessed as MIC of gentamicin at 50 uM after 48 hrs (reference value: 0.5 ug/ml). Format: functional. The settings on record: ATCC 25015, 48 h. The essentials:
as §1

Data set [6] in a line: Potentiation of colistin-induced antibacterial activity against Francisella philomiragia ATCC 25015 assessed as reduction of colistin MIC at 50 uM after 48 hrs relative to control. Format: functional. The essentials: as §1
Data set [7] is described as follows: Potentiation of azithromycin-induced antibacterial activity against Francisella novicida U112 assessed as MIC of azithromycin at 50 uM after 48 hrs (reference value: 2 ug/ml). The class given is functional, Francisella tularensis subsp. novicida U112. The following applies: Francisella tularensis. Summed up: as §1
A short description of data set [8]: microbe, parasite or virus in culture. Format: functional, Francisella tularensis subsp. novicida U112. The following applies: Francisella tularensis, 48 h.
The nature of data set [9]: Potentiation of gentamicin-induced antibacterial activity against Francisella novicida U112 assessed as MIC of gentamicin at 50 uM after 48 hrs (reference value: 1 ug/ml). Format: functional, Francisella tularensis subsp. novicida U112. The following applies: Francisella tularensis. The essentials: as §1
Data set [10] in a line: Potentiation of gentamicin-induced antibacterial activity against Francisella philomiragia ATCC 25015 assessed as reduction of gentamicin MIC at 50 uM after 48 hrs relative to control. The class given is functional. The essentials: as §1
The nature of data set [11]: Potentiation of streptomycin-induced antibacterial activity against Francisella philomiragia ATCC 25015 assessed as reduction of streptomycin MIC at 50 uM after 48 hrs relative to control. Format: functional. The essentials:
as §1

The nature of data set [12]: Effect on growth of Francisella novicida U112 after 48 hrs. The following applies: francisella tularensis subsp. novicida u112, 48 h. Summed up: as §2
Data set [13] is described as follows: microbe, parasite or virus in culture. The settings on record: Francisella philomiragia, ATCC 25015, 48 h. Format: functional.
The subject of data set [14] is Francisella tularensis subsp. novicida U112. In words: Potentiation of azithromycin-induced antibacterial activity against Francisella novicida U112 assessed as reduction of azithromycin MIC at 50 uM after 48 hrs relative to control. Format: functional. The essentials: as §1
A short description of data set [15]: Potentiation of azithromycin-induced antibacterial activity against Francisella philomiragia ATCC 25015 assessed as reduction of azithromycin MIC at 50 uM after 48 hrs relative to control. The class given is functional. Summed up: as §1
Data set [16] in a line: Effect on growth of Francisella philomiragia ATCC 25015 assessed as growth delay at 50 uM after 8 to 12 hrs by time kill assay. The essentials:
(§3)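 F. philomiragia from 24 h CAMHB/2% IsoVitaleX cultures was inoculated to 5 × 10^5 CFU/mL, with compound or as an untreated control. Tubes were shaken at 37°C. Samples taken at 8, 12, 16, 20 and 24 h were serially diluted and plated on cysteine heart agar with 5% rabbit blood. Plates were incubated at 37°C for 24–36 h, and CFU were counted.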

A short description of data set [17]: Effect on growth of Francisella philomiragia ATCC 25015 at 50 uM after 16 hrs by time kill assay. The essentials: as §3
The nature of data set [18]: Potentiation of colistin-induced antibacterial activity against Francisella novicida U112 assessed as reduction of colistin MIC at 100 uM after 48 hrs. Format: functional, Francisella tularensis subsp. novicida U112. The essentials: as §1
Data set [19] in a line: Potentiation of colistin-induced antibacterial activity against Francisella novicida U112 assessed as reduction of colistin MIC at 50 uM after 48 hrs relative to control. Format: functional, Francisella tularensis subsp. novicida U112. Summed up:
as §1

Data set [20] in a line: Potentiation of FR900098-induced antibacterial activity against Francisella philomiragia ATCC 25015 assessed as reduction of FR900098 MIC at 50 uM after 48 hrs relative to control. Format: functional. The essentials: as §1

Converted amounts (≈) assume the structure as drawn. The source made the active and inactive calls. The rule behind the calls is not given here. Some results are limits rather than exact numbers.

Turning to `CCCCc1ccc(C(=O)NCCCc2c[nH]c3ccccc23)cc1`, the MIC in data set [1] was 64 µg/mL; in data set [2] it was 2 µg/mL; in data set [3], 4 µg/mL; in data set [4] it was above 200 µM; in data set [5], 0.25 µg/mL. The “fold change (FC)” value in data set [6] came to 4.

`Cc1cc2nc(N)[nH]c2cc1C`: the MIC in data set [7] was 2 µg/mL; in data set [1] it was 32 µg/mL; in data set [2] it was 4 µg/mL; in [8] it was 1020 µg/mL (≈ 6.35 mM); in data set [3], 1 µg/mL; in [4], above 200 µM. Further, the MIC was 1 µg/mL in data set [9], 0.125 µg/mL in data set [5], above 200 µg/mL in data set [12] and 1020 µg/mL (≈ 6.35 mM) in [13]. The “fold change (FC)” value in data set [10] and in data set [11] was 4 each time.

On to `CCSC(=O)N1CCc2ccccc21`, for which the MIC is 0.125 µg/mL in data set [7]; 256 µg/mL in data set [1]; 0.5 µg/mL in [2]; 1020 µg/mL (≈ 4.94 mM) in data set [8]; 4 µg/mL in [3]; above 200 µM in data set [4]. Moreover, the MIC in [9] is 4 µg/mL; in data set [5], 0.5 µg/mL; in data set [12] it was above 200 µg/mL; in data set [13], 1020 µg/mL (≈ 4.94 mM). The result in [14] was Active. Also, in data set [15], the “fold change (FC)” value came to 8.

Regarding `CCCCc1ccc(C(=O)NCCc2c[nH]c3ccccc23)cc1`, the MIC in [7] is 1 µg/mL; in data set [1] it was 8 µg/mL; in data set [2], 0.5 µg/mL; in [8], 512 µg/mL (≈ 1.6 mM); in data set [3] it was 4 µg/mL; in [4] it was above 200 µM. Besides, the MIC was 4 µg/mL in data set [9], 0.25 µg/mL in data set [5], above 200 µg/mL in [12] and 1020 µg/mL (≈ 3.2 mM) in data set [13]. The Activity entry in data set [16] is listed as “Toxic”; in [17] it was “Non-toxic”. The figures for the “fold change (FC)” value in data set [18] and in data set [19] were 16 and 2, respectively.

Regarding `CCCCCc1ccc(C2=NCCO2)cc1`, the MIC is 512 µg/mL in data set [1]; 2 µg/mL in data set [2]; 8 µg/mL in data set [3]; 200 µM (≈ 43.5 µg/mL) in data set [4]; 1 µg/mL in [5]; below 64 µg/mL in data set [13]. The “fold change (FC)” value in data set [20] was found to be 16.

These data come from ChEMBL document CHEMBL3792321, “Potentiation of Francisella Resistance to Conventional Antibiotics through Small Molecule Adjuvants” (Medchemcomm, 2016).
